From ChEMBL document CHEMBL3763021 (Eur J Med Chem, 2016)

Legend:
[1] = Inhibition of Sonic-induced hedgehog signalling in mouse NIH3T3 cells after 48 hrs by Gli-luciferase reporter assay; format: cell-based; details: NIH3T3, 48 h
How it was run: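 NIH3T3 cells stably carrying a Gli-luciferase reporter were kept in DMEM with 10% FBS and 1 µg/mL puromycin, then seeded at 2×10^4 cells/well overnight at 37 °C. Compounds at 0.05–300 nM (8 concentrations) were added in medium with 0.5% FBS and 0.7 µg/mL Sonic Hh agonist, n=4 wells, for 48 h. Readout was the Firefly/Renilla luciferase ratio in lysates.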

Mus musculus [2] = experiment: Toxicity in BALB/C mouse xenografted with human LS174T cells assessed as mortality at 75 mg/kg, bid administered for 10 days; format: organism-based; details: in vivo, 240 h
How it was run: (§1)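 Male BALB/C nude mice (18–20 g) kept under SPF conditions. LS-174T cells at 2.5×10^7 cells/mL injected subcutaneously into the right flank. Once tumors reached about 100 mm3, mice were randomized to groups of 6 (vehicle group n = 9) and dosed orally once or twice daily for 10 days. Controls received solvent. Body weight and tumor volume were measured twice weekly and deaths recorded.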

LS174T [3] = experiment: Antitumor activity against human LS174T cells xenografted in BALB/C mouse assessed as tumor weight inhibition at 75 mg/kg, bid administered for 10 days measured twice per week; format: functional; details: 240 h, read-out: TGI
How it was run: (§2)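 Male BALB/c nude mice, 18–20 g, kept under SPF conditions. LS-174T cells at 2.5×10^7 cells/mL were injected s.c. into the right flank, and tumors were grown to about 100 mm3. Mice were randomized, n=6 treated and n=9 vehicle. Oral dosing ran qd or bid for 10 days; vehicle controls got the same volume of solvent. Tumor volume = length×width²/2, measured twice weekly. IR = (control − treated)/control for tumor weight or volume at day 10.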

[4] = Cmax in Sprague-Dawley rat at 1 mg/kg, iv by LC/MS/MS analysis; format: ADME, organism-based; design: dose 1 mg/kg, route intravenous; details: in vivo
How it was run: (§3)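 Male SD rats, 180–240 g, 3 per compound; single dose of 1 mg/kg iv or 5 mg/kg po, dosing volume 5 mL/kg. Blood was sampled from 2 min to 24 h and centrifuged at 4 °C. Plasma underwent protein precipitation, then LC/MS/MS in SRM mode with an internal standard. Parameters were derived by noncompartmental analysis.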

[5] = Cmax in Sprague-Dawley rat at 5 mg/kg, po by LC/MS/MS analysis; format: ADME, organism-based; design: dose 5 mg/kg, route oral; details: in vivo; how it was run: as §3
[6] = AUC (0 to t) in Sprague-Dawley rat at 1 mg/kg, iv by LC/MS/MS analysis; format: ADME, organism-based; details: in vivo
How it was run: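 Male SD rats, 3 per compound, 180–240 g, single iv dose at 1 mg/kg, dosing volume 5 mL/kg. Blood sampled at 2, 5, 15, 30 min and 1, 2, 4, 6, 8, 10, 24 h, then centrifuged at 4 °C. Plasma protein-precipitated and analysed by LC/MS/MS in SRM mode with internal standard. AUC(0-t) obtained by noncompartmental analysis.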

[7] = AUC (0 to t) in Sprague-Dawley rat at 5 mg/kg, po by LC/MS/MS analysis; format: ADME, organism-based; details: in vivo; how it was run: as §3
[8] = Apparent volume of distribution in Sprague-Dawley rat at 1 mg/kg, iv by LC/MS/MS analysis; details: in vivo
Rattus norvegicus = experiment: Apparent volume of distribution in Sprague-Dawley rat at 5 mg/kg, po by LC/MS/MS analysis; details: in vivo
[9] = Clearance in Sprague-Dawley rat at 1 mg/kg, iv by LC/MS/MS analysis; format: ADME, organism-based; details: in vivo; how it was run: as §3
[10] = Clearance in Sprague-Dawley rat at 5 mg/kg, po by LC/MS/MS analysis; format: ADME, organism-based; details: in vivo; how it was run: as §3
[11] = Mean resident time (0 to t) in Sprague-Dawley rat at 1 mg/kg, iv by LC/MS/MS analysis; format: ADME, organism-based; details: in vivo; how it was run: as §3
[12] = Mean resident time (0 to t) in Sprague-Dawley rat at 5 mg/kg, po by LC/MS/MS analysis; format: ADME, organism-based; details: in vivo; how it was run: as §3
[13] = Half life in Sprague-Dawley rat at 1 mg/kg, iv by LC/MS/MS analysis; format: ADME, organism-based; details: in vivo; how it was run: as §3
[14] = Half life in Sprague-Dawley rat at 5 mg/kg, po by LC/MS/MS analysis; format: ADME, organism-based; details: in vivo; how it was run: as §3
[15] = Oral bioavailability in Sprague-Dawley rat at 5 mg/kg; format: ADME, organism-based; details: in vivo; how it was run: as §3
LS174T [16] = experiment: Antiproliferative activity against human LS174T cells after 72 hrs by CellTiter-Glo luminescent cell viability assay; format: functional, cell-based
How it was run: (§4)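 Cells were grown in DMEM with 10% FBS, seeded at a density suited to each line, and left 24 h at 37 °C. Compounds were prepared in DMSO, diluted in medium over a concentration series starting at 100 µM, and applied for 72 h. CellTiter-Glo reagent was added for 30 min at room temperature before reading luminescence. IC50 came from four-parameter curve fitting.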

[17] = Antiproliferative activity against human PC3 cells after 72 hrs by CellTiter-Glo luminescent cell viability assay; format: functional, cell-based; details: PC-3, 72 h; how it was run: as §4
[18] = Antiproliferative activity against human BxPC3 cells after 72 hrs by CellTiter-Glo luminescent cell viability assay; format: functional, cell-based; details: BXPC-3, 72 h; how it was run: as §4
LS174T [19] = experiment: Antitumor activity against human LS174T cells xenografted in BALB/C mouse assessed as tumor weight inhibition at 37.5 mg/kg, qd administered for 10 days measured twice per week; format: functional; details: 240 h, read-out: TGI; how it was run: as §2
LS174T [20] = experiment: Antitumor activity against human LS174T cells xenografted in BALB/C mouse assessed as tumor weight inhibition at 75 mg/kg, qd administered for 10 days measured twice per week; format: functional; details: 240 h, read-out: TGI; how it was run: as §2
LS174T [21] = experiment: Antitumor activity against human LS174T cells xenografted in BALB/C mouse assessed as tumor weight inhibition at 150 mg/kg, qd administered for 10 days measured twice per week; format: functional; details: 240 h, read-out: TGI; how it was run: as §2
Mus musculus [22] = experiment: Toxicity in BALB/C mouse xenografted with human LS174T cells assessed as mortality at 37.5 to 150 mg/kg, qd administered for 10 days; format: organism-based; details: in vivo, 240 h; how it was run: as §1
Mus musculus [23] = experiment: Toxicity in BALB/C mouse xenografted with human LS174T cells assessed as loss of body weight at 75 mg/kg, bid administered for 10 days measured twice per week; format: organism-based; details: in vivo, 240 h; how it was run: as §1
Mus musculus [24] = experiment: Toxicity in BALB/C mouse xenografted with human LS174T cells assessed as loss of body weight at 37.5 to 150 mg/kg, qd administered for 10 days measured twice per week; format: organism-based; details: in vivo, 240 h; how it was run: as §1
LS174T [25] = experiment: Antitumor activity against human LS174T cells xenografted in BALB/C mouse assessed as tumor volume inhibition at 75 mg/kg, bid administered for 10 days measured twice per week; details: 240 h, read-out: TGI
LS174T [26] = experiment: Antitumor activity against human LS174T cells xenografted in BALB/C mouse assessed as tumor volume inhibition at 37.5 mg/kg, qd administered for 10 days measured twice per week; format: functional; details: 240 h, read-out: TGI; how it was run: as §2
LS174T [27] = experiment: Antitumor activity against human LS174T cells xenografted in BALB/C mouse assessed as tumor volume inhibition at 75 mg/kg, qd administered for 10 days measured twice per week; format: functional; details: 240 h, read-out: TGI; how it was run: as §2
LS174T [28] = experiment: Antitumor activity against human LS174T cells xenografted in BALB/C mouse assessed as tumor volume inhibition at 150 mg/kg, qd administered for 10 days measured twice per week; format: functional; details: 240 h, read-out: TGI; how it was run: as §2

IC50 [1] | Cmax [4] | AUC(0-t) [6] | Vd [8] | clearance [9] | MRT last [11] | half-life [13] | SMILES | Cmax [5] | AUC(0-t) [7] | CL/F [10] | MRT last [12] | half-life [14] | bioavailability [15] | also measured
0.97 nM | – | – | – | – | – | – | Cc1ccc(CN2CCN(C)CC2)cc1NC(=O)c1ccc(Nc2nccc(-c3ccc(OC(F)(F)F)cc3)n2)cc1 | – | – | – | – | – | – | –
3.04 nM | – | – | – | – | – | – | Cc1ccc(CN(C)C)cc1NC(=O)c1ccc(Nc2nccc(-c3ccc(OC(F)(F)F)cc3)n2)cc1 | – | – | – | – | – | – | –
1.83 nM | – | – | – | – | – | – | Cc1ccc(CN2CCCC2)cc1NC(=O)c1ccc(Nc2nccc(-c3ccc(OC(F)(F)F)cc3)n2)cc1 | – | – | – | – | – | – | –
3.12 nM | – | – | – | – | – | – | Cc1ccc(CN2CCCCC2)cc1NC(=O)c1ccc(Nc2ncc(F)c(-c3ccc(OC(F)(F)F)cc3)n2)cc1 | – | – | – | – | – | – | –
5.5 nM | 1930 ng/mL | 2200 ng·h/mL | 0.955 L/kg | 7.69 mL/min/kg | 1.58 h | 1.43 h | Cc1c(C(=O)Nc2ccc(N3C[C@@H](C)O[C@@H](C)C3)nc2)cccc1-c1ccc(OC(F)(F)F)cc1 [SONIDEGIB] | 1400 ng/mL | 8830 ng·h/mL | 9.72 mL/min/kg | 5.4 h | 4.01 h | 80.6% | Vd(app) (Rattus norvegicus): 3.40593 L/kg

The remaining lines, values behind:

SMILES | IC50 [1] | Cmax [4] | AUC(0-t) [6] | Vd [8] | clearance [9] | MRT last [11] | half-life [13] | Cmax [5] | AUC(0-t) [7] | CL/F [10] | MRT last [12] | half-life [14] | bioavailability [15] | also measured
Cc1ccc(CN2CCCC2)cc1NC(=O)c1ccc(Nc2ncc(F)c(-c3ccc(OC(F)(F)F)cc3)n2)cc1 | 5.16 nM | – | – | – | – | – | – | – | – | – | – | – | – | –
Cc1ccc(CN2CCOCC2)cc1NC(=O)c1ccc(Nc2nccc(-c3ccc(OC(F)(F)F)cc3)n2)cc1 | 0.89 nM | 1200 ng/mL | 2440 ng·h/mL | 2.87 L/kg | 6.69 mL/min/kg | 4.22 h | 4.96 h | 635 ng/mL | 6220 ng·h/mL | 12.3 mL/min/kg | 6.98 h | 6.68 h | 42% | Activity (Mus musculus [2]): Non-toxic; inhibition in vivo at 75 mg/kg (LS174T [3]): 23.3%; Vd(app) (Rattus norvegicus): 7.12872 L/kg; IC50 (LS174T [16]): 12200 nM; IC50 [17]: 14800 nM; IC50 [18]: 35400 nM; inhibition in vivo at 37.5 mg/kg (LS174T [19]): 10.2%; inhibition in vivo at 75 mg/kg (LS174T [20]): 9.9%; inhibition in vivo at 150 mg/kg (LS174T [21]): 21.1%; Activity (Mus musculus [22]): Non-toxic; Activity (Mus musculus [23]): Non-toxic; Activity (Mus musculus [24]): Non-toxic; inhibition in vivo at 75 mg/kg (LS174T [25]): 42.9%; inhibition in vivo at 37.5 mg/kg (LS174T [26]): 33%; inhibition in vivo at 75 mg/kg (LS174T [27]): 23.2%; inhibition in vivo at 150 mg/kg (LS174T [28]): 38.9%
O=C(Nc1cccc(CN2CCOCC2)c1)c1ccc(Nc2nccc(-c3ccc(OC(F)(F)F)cc3)n2)cc1 | 0.56 nM | 915 ng/mL | 769 ng·h/mL | 6.33 L/kg | 21.5 mL/min/kg | 1.53 h | 3.59 h | – | – | – | – | – | – | –
CS(=O)(=O)c1ccc(C(=O)Nc2ccc(Cl)c(-c3ccccn3)c2)c(Cl)c1 [VISMODEGIB] | 7.2 nM | – | – | – | – | – | – | 3640 ng/mL | 22400 ng·h/mL | 4.68 mL/min/kg | 3.93 h | 2.46 h | > 100% | Activity (Mus musculus [2]): Non-toxic; inhibition in vivo at 75 mg/kg (LS174T [3]): 11.8%; IC50 (LS174T [16]): 45800 nM; IC50 [17]: 66800 nM; IC50 [18]: 48000 nM
